In ChEMBL document CHEMBL5376022, “Design, synthesis and biological evaluation of novel pyrimidine derivatives as bone anabolic agents promoting osteogenesis via the BMP2/SMAD1 signaling pathway” (RSC Med Chem, 2024):
Active and inactive are the calls of the source. The calls are words filed in the database; no cut-off is given here.

Legend:
[1] = system: Calvarial osteoblast; assay: Induction of osteogenesis in BALB/c mouse calvarial osteoblast cells using PNPP as substrate assessed as increase in ALP activity at 0.001 to 1000 nM measured after 48 hrs by spectrophotometry; assay type: functional, cell-based; conditions: Calvaria, dose 0.001-1000 nM
Summary of the method: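 Neonatal BALB/c calvarial osteoblasts, 2 × 10³ cells per well, adhered 24 h, then exposed to compounds (1 pM to 1 μM range) in osteoblast differentiation medium for 48 h. Cells frozen overnight at −80 or −20 °C, thawed at 37 °C to expose ectoenzyme; p-nitrophenyl phosphate added and ALP activity read at 405 nm. Untreated cells as control.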

[2] = system: Calvarial osteoblast; assay: Cytotoxicity in BALB/c mouse calvarial osteoblast cells at 0.001 to 1000 nM incubated for 48 hrs by MTT assay; assay type: toxicity, cell-based, Calvaria; conditions: 1 µM, dose 0.001-1000 nM
Summary of the method: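 Primary calvarial osteoblasts from 1–2 day old BALB/c pups (collagenase/dispase digests, α-MEM with 10% FBS) seeded at 2 × 10³ per well. MTT added for 4 h at 37 °C, formazan dissolved in DMSO, absorbance read at 570 nm.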

[3] = system: Calvarial osteoblast; assay: Induction of cell proliferation of BALB/c mouse calvarial osteoblast cells at 0.001 nM incubated for 48 hrs by MTT assay relative to control; assay type: functional, Calvaria
Summary of the method: (§1)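 Primary calvarial osteoblasts from 1–2-day-old neonatal BALB/c pups, released by dispase/collagenase digestion and grown in α-MEM with 10% FBS. Seeded at 2 × 10³ cells per well, treated after 24 h for 48 h in α-MEM with 5% FBS, 10 mM β-glycerophosphate and 50 μg mL⁻¹ ascorbic acid. MTT added for 4 h at 37 °C, formazan dissolved in DMSO, absorbance read at 570 nm versus untreated cells.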

[4] = system: Calvarial osteoblast; assay: Induction of cell proliferation of BALB/c mouse calvarial osteoblast cells at 0.1 nM incubated for 48 hrs by MTT assay relative to control; assay type: functional, Calvaria; summary of the method: as §1
[5] = Induction of osteogenesis in BALB/c mouse MSC cells assessed as increase in mineral nodule formation at 0.1 nM treated for 21 days with compound refreshment for every 48 hrs by Alizarin red S staining based analysis relative to control; assay type: functional; conditions: time 21 day
Summary of the method: (§2)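 Bone marrow cells were flushed from the long bones of 6–8-week-old BALB/c mice and seeded at 2 × 10⁶ per well. Medium: 10% FBS, 100 nM dexamethasone, 50 μg mL⁻¹ ascorbic acid and 10 mM β-glycerophosphate. Compound and medium were renewed every 48 h for 21 days. Cells were fixed in 4% paraformaldehyde and stained with Alizarin red (pH 4.2). Stain was eluted with 10% cetylpyridinium chloride for 1 h and read at 595 nm versus control.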

[6] = Induction of osteogenesis in BALB/c mouse MSC cells assessed as increase in mineral nodule formation at 0.001 nM treated for 21 days with compound refreshment for every 48 hrs by Alizarin red S staining based analysis relative to control; assay type: functional; conditions: time 21 day; summary of the method: as §2
[7] = system: Calvarial osteoblast; assay: Induction of osteogenesis in BALB/c mouse calvarial osteoblast cells assessed as increase in RUNX mRNA level at 1 to 100 pM by qPCR analysis; assay type: functional, cell-based; conditions: Calvaria, dose 1-100 pM
Summary of the method: (§3)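 BALB/c calvarial osteoblasts treated at 1 pM and 100 pM; RNA isolated, cDNA synthesized and RUNX2 and type 1 col transcripts measured by PCR.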

[8] = system: Calvarial osteoblast; assay: Induction of osteogenesis in BALB/c mouse calvarial osteoblast cells assessed as increase in type-1 col mRNA level at 1 to 100 pM by qPCR analysis; assay type: functional, cell-based; conditions: Calvaria, dose 1-100 pM; summary of the method: as §3
[9] = system: Calvarial osteoblast; assay: Induction of osteogenesis in BALB/c mouse calvarial osteoblast cells assessed as increase in BMP2 level at 1 to 100 pM incubated for 48 hrs by Western blot analysis; assay type: functional, cell-based; conditions: Calvaria, dose 1-100 pM
Summary of the method: (§4)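 Calvarial osteoblasts seeded at 10⁶ per well, treated after 24 h at 1 pM and 100 pM for 48 h. Lysed with protease and phosphatase inhibitors, protein by BCA; 30 μg resolved by SDS-PAGE, PVDF transfer, 5% BSA block. Primary antibodies to BMP2, SMAD1, phospho-SMAD1, RUNX2, type I col (1:1000) overnight at 4 °C; β-actin loading control; HRP chemiluminescence and densitometry.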

[10] = system: Calvarial osteoblast; assay: Induction of osteogenesis in BALB/c mouse calvarial osteoblast cells assessed as increase in SMAD1 level at 1 to 100 pM incubated for 48 hrs by Western blot analysis; assay type: functional, cell-based; conditions: Calvaria, dose 1-100 pM; summary of the method: as §4
[11] = system: Calvarial osteoblast; assay: Induction of osteogenesis in BALB/c mouse calvarial osteoblast cells assessed as increase in phosphorylated SMAD1 level at 1 to 100 pM incubated for 48 hrs by Western blot analysis; assay type: functional, cell-based; conditions: Calvaria, dose 1-100 pM; summary of the method: as §4
[12] = system: Calvarial osteoblast; assay: Induction of osteogenesis in BALB/c mouse calvarial osteoblast cells assessed as increase in RUNX2 level at 1 to 100 pM incubated for 48 hrs by Western blot analysis; assay type: functional, cell-based; conditions: Calvaria, dose 1-100 pM; summary of the method: as §4
[13] = system: Calvarial osteoblast; assay: Induction of osteogenesis in BALB/c mouse calvarial osteoblast cells assessed as increase in type-1 col level at 1 to 100 pM incubated for 48 hrs by Western blot analysis; assay type: functional, cell-based; conditions: Calvaria, dose 1-100 pM; summary of the method: as §4
[14] = Stability in SGF assessed as compound remaining measured upto 6 hrs by RP-UHPLC analysis; assay type: ADME; conditions: simulated gastric fluid (SGF), read-out: Stability
[15] = Stability in SIF assessed as compound remaining measured upto 6 hrs by RP-UHPLC analysis; assay type: ADME; conditions: simulated intestinal fluid (SIF), read-out: Stability
[16] = Stability in SPF assessed as compound remaining measured upto 6 hrs by RP-UHPLC analysis; assay type: physicochemical; conditions: read-out: Stability
[17] = Stability in BALB/c mouse plasma assessed as compound remaining measured upto 6 hrs by RP-UHPLC analysis; assay type: ADME, cell-free; conditions: read-out: Stability
[18] = Cmax in BALB/c mouse at 5 mg/kg, po measured for 0.83 to 24 hrs by LC-MS/MS analysis; assay type: ADME, organism-based; parameters: time 0.83-24 hrs, dose 5 mg/kg, route po; conditions: in vivo
[19] = Tmax in BALB/c mouse at 5 mg/kg, po measured for 0.83 to 24 hrs by LC-MS/MS analysis; assay type: ADME, organism-based; conditions: in vivo, time 0.83-24 hrs
[20] = AUC (0 to infinity) in BALB/c mouse at 5 mg/kg, po measured for 0.83 to 24 hrs by LC-MS/MS analysis; assay type: ADME, organism-based; parameters: time upper 24 hrs, dose 5 mg/kg, time lower 0.83 hrs, route po; conditions: in vivo
[21] = Half life in BALB/c mouse at 5 mg/kg, po measured for 0.83 to 24 hrs by LC-MS/MS analysis; assay type: ADME, organism-based; conditions: in vivo, time 0.83-24 hrs
[22] = Clearance in BALB/c mouse at 5 mg/kg, po measured for 0.83 to 24 hrs by LC-MS/MS analysis; assay type: ADME, organism-based; conditions: in vivo, time 0.83-24 hrs
[23] = Volume of distribution in BALB/c mouse at 5 mg/kg, po measured for 0.83 to 24 hrs by LC-MS/MS analysis; assay type: ADME, organism-based; conditions: in vivo, time 0.83-24 hrs
[24] = MRT in BALB/c mouse at 5 mg/kg, po measured for 0.83 to 24 hrs by LC-MS/MS analysis; assay type: ADME, organism-based; conditions: in vivo, time 0.83-24 hrs
[25] = system: Mus musculus; assay: Induction of osteogenesis in BALB/c mouse model of drill hole defect at femur mid-diaphysis assessed as increase in fracture healing at 1 to 10 mg/kg, po for 12 days by micro-CT analysis; assay type: functional, organism-based; conditions: dose 1-10 mg/kg, time 12.0 day
Summary of the method: (§5)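 Female BALB/c mice, 8–9 weeks, given a drill-hole defect at femur mid-diaphysis under intraperitoneal ketamine (45 mg kg⁻¹)/xylazine (5 mg kg⁻¹); ten per group. Oral dosing at 1, 5 or 10 mg kg⁻¹ began the day after injury for 12 days; PTH 20 μg kg⁻¹ per day as reference. Defect region scanned by μCT for BV/TV, Tb.Th and Tb.N.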

[26] = system: Mus musculus; assay: Induction of osteogenesis in BALB/c mouse model of drill hole defect at femur mid-diaphysis assessed as increase in callus formation at 1 to 10 mg/kg, po for 12 days by micro-CT analysis; assay type: functional, organism-based; conditions: dose 1-10 mg/kg, time 12.0 day; summary of the method: as §5
[27] = system: Mus musculus; assay: Induction of osteogenesis in BALB/c mouse model of drill hole defect at femur mid-diaphysis assessed as increase in bone volume/tissue volume fraction at 5 to 10 mg/kg, po for 12 days by micro-CT analysis; assay type: functional, organism-based; conditions: dose 5-10 mg/kg, time 12.0 day; summary of the method: as §5
[28] = system: Mus musculus; assay: Induction of osteogenesis in BALB/c mouse model of drill hole defect at femur mid-diaphysis assessed as increase in trabecular thickness at 5 to 10 mg/kg, po for 12 days by micro-CT analysis; assay type: functional, organism-based; conditions: dose 5-10 mg/kg, time 12.0 day; summary of the method: as §5
[29] = system: Mus musculus; assay: Induction of osteogenesis in BALB/c mouse model of drill hole defect at femur mid-diaphysis assessed as increase in trabecular number at 5 mg/kg, po for 12 days by micro-CT analysis; assay type: functional, organism-based; conditions: time 12.0 day; summary of the method: as §5
[30] = system: Mus musculus; assay: Induction of osteogenesis in BALB/c mouse model of drill hole defect at femur mid-diaphysis assessed as increase in calcein binding at fracture site at 5 mg/kg, po for 12 days by confocal microscopy; assay type: functional, organism-based; conditions: time 12.0 day
Summary of the method: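 Femur drill-hole model in female BALB/c mice, oral dosing 1–10 mg kg⁻¹ for 12 days from the day after injury. Calcein 20 mg kg⁻¹ in saline given i.p. 24 h before autopsy; undecalcified drill-hole region embedded in acrylic, 50 μm sections cut, and calcein intensity at the fracture site quantified.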

[31] = system: Mus musculus; assay: Induction of osteogenesis in BALB/c mouse model of drill hole defect at femur mid-diaphysis assessed as increase in RUNX2 mRNA level at 5 to 10 mg/kg, po for 12 days by qPCR analysis; assay type: functional, organism-based; conditions: dose 5-10 mg/kg, time 12.0 day
[32] = system: Mus musculus; assay: Induction of osteogenesis in BALB/c mouse model of drill hole defect at femur mid-diaphysis assessed as increase in BMP2 mRNA level at 5 to 10 mg/kg, po for 12 days by qPCR analysis; assay type: functional, organism-based; conditions: dose 5-10 mg/kg, time 12.0 day
[33] = system: Mus musculus; assay: Induction of osteogenesis in BALB/c mouse model of drill hole defect at femur mid-diaphysis assessed as increase in type-1 col mRNA level at 5 to 10 mg/kg, po for 12 days by qPCR analysis; assay type: functional, organism-based; conditions: dose 5-10 mg/kg, time 12.0 day
[34] = system: Mus musculus; assay: Induction of osteogenesis in BALB/c mouse model of drill hole defect at femur mid-diaphysis assessed as increase in extracellular matrix deposition at 1 to 10 mg/kg, po for 12 days by H and E staining based analysis; assay type: functional, organism-based; conditions: dose 1-10 mg/kg, time 12.0 day
Summary of the method: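 Drill-hole femur defect, female BALB/c mice, oral dosing 1–10 mg kg⁻¹ for 12 days. Injury-site tissue fixed 48 h in 4% paraformaldehyde, 48 h in 70% isopropanol, decalcified, paraffin-embedded; 5 μm transverse sections stained with H&E and imaged by bright-field microscopy.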

[35] = system: Calvarial osteoblast; assay: Induction of cell proliferation of BALB/c mouse calvarial osteoblast cells at 10 nM incubated for 48 hrs by MTT assay relative to control

CCCCCC(=O)Nc1nc(-c2ccc(Br)cc2)c(Br)c(-c2cc(OC)c(OC)cc2OC)n1
Activity [1]: Active
Activity [2]: Non-Toxic
Activity [3]: ~32%
Activity [4]: ~31%
Activity [5]: ~39%
Activity [6]: ~40%
Activity [7]: Active
Activity [8]: Active
Activity [9]: Active
Activity [10]: Active
Activity [11]: Active
Activity [12]: Active
Activity [13]: Active
remaining at 6 h [14]: > 50%
remaining at 6 h [15]: > 50%
remaining at 6 h [16]: > 85%
remaining at 6 h [17]: > 85%
Cmax [18]: 0.83 ng/mL
Tmax [19]: 0.83 h
AUC [20]: 6.18006 ng·h/mL
half-life [21]: 12.4 h
CL [22]: 1964 mL/min/kg
Vd [23]: 2113.99 L/kg
MRT [24]: 18.1 h
Activity [25]: Active
Activity [26]: Active
Activity [27]: Active
Activity [28]: Active
Activity [29]: Active
Activity [30]: Active
Activity [31]: Active
Activity [32]: Active
Activity [33]: Active
Activity [34]: Active
Activity [35]: ~23%
